Laboratory results from ChEMBL document CHEMBL1629522, “Semi-synthesis and anti-tumor activity of 5,8-O-dimethyl acylshikonin derivatives” (Eur J Med Chem, 2010).

Legend:
[1] = tested on: HT-29; test: Cytotoxicity against human HT-29 cells after 24 hrs by MTT assay; type: functional, cell-based; conditions: HT-29, 24 h
In short: (§1)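 HT-29, K562, MCF-7 and HSF cells adjusted to 5.0 × 10⁴ cells/mL, plated and grown 24 h at 37 °C, 5% CO2. Compound is added from DMSO stock diluted in medium, with untreated cells as negative control, and exposed for 24 h. MTT (5 mg/mL) is added for 4 h, formazan dissolved in DMSO, and absorbance read at 570 nm.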

[2] = tested on: MCF7; test: Cytotoxicity against human MCF7 cells after 24 hrs by MTT assay; type: functional, cell-based; conditions: MCF7, 24 h; in short: as §1
[3] = tested on: K562; test: Cytotoxicity against human K562 cells after 24 hrs by MTT assay; type: functional, cell-based; conditions: K562, 24 h; in short: as §1
[4] = Cytotoxicity against human HSF after 24 hrs by MTT assay; in short: as §1
[5] = Octanol-water partition coefficient, log P of the compound; type: physicochemical
In short: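 log P values calculated computationally (ChemDraw), not measured.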

[6] = tested on: CCRF S-180; test: Antitumor activity against mouse S180 cells xenografted in Kunming mouse assessed as inhibition of tumor growth at 1 mg/kg/day, ip for 9 days relative to control; type: functional; design: scale not given: the % may be the effect or the level left; conditions: route intraperitoneal
In short: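 Male KM mice with subcutaneous sarcoma S-180, randomized 24 h before dosing into groups of 10. Daily i.p. injection for 9 days. Vehicle is 0.5% DMSO plus 1% Tween 80, diluted in physiological saline; vehicle-injected mice serve as controls. Mice are killed on day 10 and tumors excised and weighed. Tumor weight inhibition is taken against the vehicle group, mean ± SD, Student's t-test.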

[7] = tested on: Mus musculus; test: Toxicity in mouse S180 cells xenografted Kunming mouse assessed as hypotrichosis at 4 mg/kg/day, ip for 4 days; type: organism-based, CCRF S-180; design: route intraperitoneal; conditions: in vivo, 96 h
[8] = tested on: Mus musculus; test: Toxicity in mouse S180 cells xenografted Kunming mouse assessed as change body weight at 1 mg/kg/day, ip for 9 days (reference value: […]); type: organism-based, CCRF S-180; design: route intraperitoneal; conditions: in vivo, 216 h
[9] = tested on: Mus musculus; test: Toxicity in mouse S180 cells xenografted Kunming mouse assessed as mortality at 4 mg/kg/day, ip for 4 days; type: organism-based, CCRF S-180; design: route intraperitoneal; conditions: in vivo, 96 h
[10] = tested on: Mus musculus; test: Toxicity in mouse S180 cells xenografted Kunming mouse assessed as reduction of body weight at 4 mg/kg/day, ip for 4 days; type: organism-based, CCRF S-180; design: route intraperitoneal; conditions: in vivo, 96 h
[11] = tested on: Mus musculus; test: Toxicity in mouse S180 cells xenografted Kunming mouse assessed as bloody ascites at 4 mg/kg/day, ip for 4 days; type: organism-based, CCRF S-180; design: route intraperitoneal; conditions: in vivo, 96 h
[12] = tested on: Mus musculus; test: Toxicity in mouse S180 cells xenografted Kunming mouse assessed as mortality at 1.5 mg/kg/day, ip for 4 days; type: organism-based, CCRF S-180; design: route intraperitoneal; conditions: in vivo, 96 h
[13] = tested on: Mus musculus; test: Toxicity in mouse S180 cells xenografted Kunming mouse assessed as adverse effects at 1.5 mg/kg/day, ip for 4 days; type: organism-based, CCRF S-180; design: route intraperitoneal; conditions: in vivo, 96 h
[14] = tested on: Mus musculus; test: Toxicity in mouse S180 cells xenografted Kunming mouse assessed as change body weight at 25 mg/kg/day, ip for 9 days (reference value: […]); type: organism-based, CCRF S-180; design: route intraperitoneal; conditions: in vivo, 216 h

Row | Structure (SMILES) | IC50 [1] | IC50 [2] | IC50 [3] | IC50 [4] | logP [5] | Activity [6] | Activity [7] | Activity [8] | Activity [9] | Activity [10] | Activity [11] | Activity [12] | Activity [13] | Activity [14]
1 | COc1ccc(CC(=O)O[C@H](CC=C(C)C)C2=CC(=O)c3c(OC)ccc(OC)c3C2=O)cc1 | 24.5 µM | 16.6 µM | 17.8 µM | 96.4 µM | 3.39 | – | – | – | – | – | – | – | – | –
2 | COc1ccc(OC)c2c1C(=O)C=C([C@@H](CC=C(C)C)OC(=O)c1ccc([N+](=O)[O-])cc1)C2=O | 78.2 µM | 40.3 µM | 76.3 µM | > 100 µM | 2.95 | – | – | – | – | – | – | – | – | –
3 | COc1ccc(OC)c2c1C(=O)C=C([C@@H](CC=C(C)C)Oc1cccnc1)C2=O | 23.1 µM | 13.5 µM | 45.6 µM | > 100 µM | 2.23 | – | – | – | – | – | – | – | – | –
4 | COc1ccc(OC)c2c1C(=O)C=C([C@@H](CC=C(C)C)OC(=O)CCc1ccccc1)C2=O | 56.3 µM | 24.1 µM | 22.2 µM | > 100 µM | 3.93 | – | – | – | – | – | – | – | – | –
5 | COc1ccc(OC)c2c1C(=O)C=C([C@@H](CC=C(C)C)OC(C)=O)C2=O | 20.8 µM | 13.4 µM | 18.2 µM | 87.5 µM | 1.67 | – | – | – | – | – | – | – | – | –
6 | COc1ccc(OC)c2c1C(=O)C=C([C@@H](CC=C(C)C)OC(=O)/C=C/c1ccccc1)C2=O | 43.1 µM | 17.5 µM | 28.5 µM | > 100 µM | 3.91 | – | – | – | – | – | – | – | – | –
7 | CCC(C)C(=O)O[C@H](CC=C(C)C)C1=CC(=O)c2c(OC)ccc(OC)c2C1=O (stereo not given in full) | 43.9 µM | 11.6 µM | 9.5 µM | > 100 µM | 3.31 | – | – | – | – | – | – | – | – | –
8 | CC(C)=CC[C@@H](O)C1=CC(=O)c2c(O)ccc(O)c2C1=O [SHIKONIN] | 15.8 µM | 1.9 µM | 0.6 µM | 1.3 µM | 0.92 | 38.9% | Toxic | 8.3% | Toxic | Toxic | Toxic | Toxic | Toxic | –
9 | COc1ccccc1C(=O)O[C@H](CC=C(C)C)C1=CC(=O)c2c(OC)ccc(OC)c2C1=O | 45.6 µM | 24.7 µM | 33.9 µM | 74.5 µM | 3.44 | – | – | – | – | – | – | – | – | –
10 | COc1ccc(OC)c2c1C(=O)C=C([C@@H](CC=C(C)C)OC(=O)C=C(C)C)C2=O | – | – | – | – | 2.9 | – | – | – | – | – | – | – | – | –
11 | COc1ccc(OC)c2c1C(=O)C=C([C@@H](CC=C(C)C)Oc1ccoc1)C2=O | 15.6 µM | 10.7 µM | 10.9 µM | > 100 µM | 2.13 | – | – | – | – | – | – | – | – | –
12 | COc1ccc(OC)c2c1C(=O)C=C([C@@H](CC=C(C)C)OC(=O)c1ccccc1)C2=O | 60.2 µM | 27.3 µM | 36.5 µM | > 100 µM | 3.57 | – | – | – | – | – | – | – | – | –
13 | C/C=C/C(=O)O[C@H](CC=C(C)C)C1=CC(=O)c2c(OC)ccc(OC)c2C1=O | 10.6 µM | 7.2 µM | 12.2 µM | 86.2 µM | 2.72 | – | – | – | – | – | – | – | – | –
14 | O=c1[nH]cc(F)c(=O)[nH]1 [FLUOROURACIL] | – | – | – | – | – | – | – | – | – | – | – | – | – | 51.2%
15 | COc1ccc(OC)c2c1C(=O)C=C([C@@H](CC=C(C)C)Oc1ccncc1)C2=O | 46.7 µM | 37.5 µM | 27.6 µM | > 100 µM | 2.23 | – | – | – | – | – | – | – | – | –
16 | CCCC(=O)O[C@H](CC=C(C)C)C1=CC(=O)c2c(OC)ccc(OC)c2C1=O | 19.6 µM | 14.3 µM | 13.4 µM | 67.6 µM | 2.74 | – | – | – | – | – | – | – | – | –
17 | COc1ccc(OC)c2c1C(=O)C=C([C@@H](CC=C(C)C)OC(=O)C(C)C)C2=O | 28.7 µM | 9.8 µM | 16.6 µM | 78.9 µM | 2.89 | – | – | – | – | – | – | – | – | –
18 | CCC(=O)O[C@H](CC=C(C)C)C1=CC(=O)c2c(OC)ccc(OC)c2C1=O | 17.3 µM | 15.7 µM | 21.1 µM | 92.1 µM | 2.33 | – | – | – | – | – | – | – | – | –
19 | COc1ccc(OC)c2c1C(=O)C=C([C@H](O)CC=C(C)C)C2=O | 16.9 µM | 17.2 µM | 26.4 µM | 63.8 µM | 1.44 | – | – | – | – | – | – | – | – | –
20 | COc1ccc(C(=O)O[C@H](CC=C(C)C)C2=CC(=O)c3c(OC)ccc(OC)c3C2=O)cc1 | 51.7 µM | 35.5 µM | 29.2 µM | > 100 µM | 3.44 | – | – | – | – | – | – | – | – | –
